For test [1], the system named is Klebsiella pneumoniae. Kind of test: Inhibitory concentration of compound was tested against gram negative Klebsiella pneumoniae. The format is functional. In outline: (§1)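 MIC by agar dilution on sensitivity test agar with serial twofold antibiotic dilutions. The inoculum was an overnight tryptose broth culture diluted to about 10⁶ cells/mL. Plates were incubated at 37 °C for 18-20 h. MIC was the lowest concentration inhibiting visible growth.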

Test [2] relates to Escherichia coli. The test can be described thus: Inhibitory concentration of compound was tested against gram negative Escherichia coli 73. In kind it is functional. In outline:
as §1

For test [3], the target named is Beta-lactamase (Enterobacter cloacae) (UniProt P05364). The test can be described thus: Hydrolysis rate by the beta-lactamase from Enterobacter cloacae 214 relative to cephaloridine (100);c= Hydrolysis was not detected. In outline:
(§2)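 Cells were grown statically in nutrient phosphate broth for 16 h at 37 °C and disrupted ultrasonically. β-lactamase was partially purified on CM-Sephadex C-50. Substrate (100 μM final) was hydrolysed in 0.1 M potassium phosphate pH 7.0 at 30 °C, with the enzyme diluted in buffer containing 0.001% gelatin. Rate came from the slope of UV optical density decrease and was expressed relative to cephaloridine = 100.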

Test [4] concerns the target T1, Beta-lactamase (Klebsiella oxytoca) (UniProt Q8RT60).
T1 sequence (whole entry): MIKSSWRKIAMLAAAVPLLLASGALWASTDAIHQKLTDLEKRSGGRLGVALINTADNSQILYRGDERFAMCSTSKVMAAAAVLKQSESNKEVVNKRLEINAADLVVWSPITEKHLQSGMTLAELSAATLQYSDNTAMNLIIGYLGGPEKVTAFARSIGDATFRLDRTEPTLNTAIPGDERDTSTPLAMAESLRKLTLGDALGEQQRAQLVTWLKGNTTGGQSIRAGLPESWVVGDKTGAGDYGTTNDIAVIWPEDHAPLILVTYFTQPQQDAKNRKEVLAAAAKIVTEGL
Kind of test: Hydrolysis rate by beta-lactamase of Klebsiella sp. 363 relative to cephaloridine (100). The gist of the method:
(§3)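 Constitutive producers were grown statically in nutrient phosphate broth at 37 °C for 16 h, then sonicated. Enzyme was partially purified on DEAE-Sephadex A-25 (phosphate gradient, 0.01 M pH 8.0 to 0.5 M pH 6.2). Assay conditions: 0.1 M potassium phosphate pH 7.0, 30 °C, 0.001% gelatin in enzyme diluent, 100 μM final substrate. Hydrolysis rate was taken from the slope of UV absorbance decrease, with cephaloridine set to 100.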

In test [5] the test system is Klebsiella pneumoniae. The test can be described thus: (§4) Inhibitory concentration of compound was tested against gram negative Klebsiella sp 363. In kind it is functional. The gist of the method:
as §1

The target of test [6] is Beta-lactamase (Escherichia coli K-12) (UniProt P00811). The test can be described thus: Hydrolysis rate by the beta-lactamase from Escherichia coli 6 relative to cephaloridine (100);c= Hydrolysis was not detected. In outline: as §2
Beta-lactamase (Escherichia coli K-12), sequence (P00811 whole entry): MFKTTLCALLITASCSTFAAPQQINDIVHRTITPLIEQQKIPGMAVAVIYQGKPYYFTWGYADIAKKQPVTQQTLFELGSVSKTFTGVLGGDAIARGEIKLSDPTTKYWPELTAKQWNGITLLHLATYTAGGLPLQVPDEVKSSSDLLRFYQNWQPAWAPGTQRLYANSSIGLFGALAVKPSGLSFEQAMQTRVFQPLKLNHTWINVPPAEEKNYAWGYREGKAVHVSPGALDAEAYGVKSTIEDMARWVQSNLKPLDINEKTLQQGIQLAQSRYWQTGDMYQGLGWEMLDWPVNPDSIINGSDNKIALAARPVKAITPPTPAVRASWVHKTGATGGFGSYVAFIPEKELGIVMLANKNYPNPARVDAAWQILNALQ
The subject of test [7] is Beta-lactamase (Proteus vulgaris). Kind of test: Hydrolysis rate by the beta-lactamase from Proteus vulgaris 31 relative to cephaloridine.
In test [8] the target is Beta-lactamase TEM (Escherichia coli) (UniProt P62593). Kind of test: Hydrolysis rate by the beta-lactamase from Escherichia coli W3110 RTEM relative to cephaloridine. The gist of the method: as §3
Beta-lactamase TEM (Escherichia coli), sequence (P62593 whole entry): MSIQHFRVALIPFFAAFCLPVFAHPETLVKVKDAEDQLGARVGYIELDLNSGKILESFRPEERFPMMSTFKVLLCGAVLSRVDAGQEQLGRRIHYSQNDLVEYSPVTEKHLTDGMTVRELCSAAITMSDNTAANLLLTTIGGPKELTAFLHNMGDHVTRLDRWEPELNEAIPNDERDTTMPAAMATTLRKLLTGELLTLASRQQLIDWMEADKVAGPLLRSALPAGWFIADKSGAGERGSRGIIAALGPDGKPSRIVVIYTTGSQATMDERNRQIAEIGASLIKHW
Test [9] deals with Escherichia coli. The test can be described thus: Inhibitory concentration of compound was tested against gram negative Escherichia coli H organism. The format is functional. In outline:
as §1

Test [10] deals with Proteus mirabilis. The test can be described thus: Inhibitory concentration of compound was tested against gram negative Proteus mirabilis PR-4. The format is functional. The gist of the method:
as §1

Test [11] has as its system Escherichia coli. Kind of test: Inhibitory concentration of compound was tested against gram negative Escherichia coli NIH JC-2. In kind it is functional. The gist of the method:
as §1

The test system of test [12] is Proteus mirabilis. The test can be described thus: Inhibitory concentration of compound was tested against gram negative Proteus mirabilis PR-4.
The test system of test [13] is Escherichia coli. Kind of test: Inhibitory concentration of compound was tested against gram negative Escherichia coli NIH JC-2. The format is functional. In outline:
as §1

Test [14] has as its system Klebsiella. Described as §4. In kind it is functional. In outline: as §1
The target in test [15] is Beta-lactamase (Escherichia coli K-12) (UniProt P00811). Kind of test: Hydrolysis rate by the beta-lactamase from Escherichia coli 6 relative to cephaloridine. The gist of the method:
as §2

Test [16] has as its system Beta-lactamase (Klebsiella sp.). The test can be described thus: Hydrolysis rate by the beta-lactamase from Klebsiella sp. 363 relative to cephaloridine (100).
Test [17] relates to Escherichia coli. Kind of test: Inhibitory concentration of compound was tested against gram negative Escherichia coli H organism. The format is functional. In outline: as §1
The test system of test [18] is Klebsiella pneumoniae. Kind of test: Inhibitory concentration of compound was tested against gram negative Klebsiella pneumoniae.
In test [19] the test system is Beta-lactamase (Enterobacter cloacae). Kind of test: Hydrolysis rate by the beta-lactamase from Enterobacter cloacae 214 relative to cephaloridine (100).
Test [20] concerns Beta-lactamase (Proteus vulgaris). Kind of test: Hydrolysis rate by the beta-lactamase from Proteus vulgaris 31 relative to cephaloridine (100).

≈ marks a conversion by molar mass, not a printed value.

Beta-lactamase (Enterobacter cloacae) (UniProt P05364), sequence (P05364 21-381 limits assumed): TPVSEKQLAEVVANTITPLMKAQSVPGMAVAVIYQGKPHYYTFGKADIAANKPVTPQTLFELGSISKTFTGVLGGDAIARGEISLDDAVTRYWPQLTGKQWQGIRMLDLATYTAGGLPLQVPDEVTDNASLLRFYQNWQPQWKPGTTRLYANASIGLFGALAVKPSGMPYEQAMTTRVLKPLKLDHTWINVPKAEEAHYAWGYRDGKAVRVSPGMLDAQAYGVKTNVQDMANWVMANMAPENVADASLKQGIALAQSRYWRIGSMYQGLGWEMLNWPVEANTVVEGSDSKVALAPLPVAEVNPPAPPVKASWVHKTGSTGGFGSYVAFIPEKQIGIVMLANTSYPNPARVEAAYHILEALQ

The term MIC denotes the lowest concentration found to suppress growth. A low value points to a more susceptible organism. For the compound `Cn1nnnc1SCC1=C(C(=O)O)N2C(=O)C(NC(=O)C(C(=O)O)c3ccc(O)cc3)C2SC1` (stereo unspecified), the MIC in [1] was determined as 3.13 µg/mL (≈ 6.18 µM); in test [2] it was 50 µg/mL (≈ 98.7 µM); in test [5], 50 µg/mL (≈ 98.7 µM); in test [9], 3.13 µg/mL (≈ 6.18 µM); in test [10] it was 3.13 µg/mL (≈ 6.18 µM); in test [11] it was 3.13 µg/mL (≈ 6.18 µM). Further, the Relative hydrolysis rate entry in test [3] is “Hydrolysis not detected”; in [4], 6.3; in [6] it was “Hydrolysis not detected”; in test [7], 20; in [8], 0.96.
`CC1=C(C(=O)O)N2C(=O)C(NC(=O)CSC(F)(F)F)C2SC1` (stereo unspecified): the MIC is > 100 µg/mL in [2]; 50 µg/mL (≈ 140 µM) in [12]; 50 µg/mL (≈ 140 µM) in [13]; > 100 µg/mL in test [14]; 25 µg/mL (≈ 70.2 µM) in [17]; 50 µg/mL (≈ 140 µM) in test [18]. Also, the Relative hydrolysis rate in test [7] was found to be 160; in test [15], 750; in test [16], 6.2; in [8], 1.5.
Consider `CC1=C(C(=O)O)N2C(=O)C(NC(=O)C(N)c3ccccc3)C2OC1` (stereo unspecified), for which the Relative hydrolysis rate was 95 in test [19]; 260 in test [15]; 9.6 in [16]; 330 in [20]; 12 in test [8].

These data come from ChEMBL document CHEMBL1121719, “1-Oxacephalosporins: enhancement of beta-lactam reactivity and antibacterial activity” (1981).
